Assay results from paper PMC7425103 (Drug Design, Development and Therapy, 2020).

Key:
Format in all cases: cell-based, human
[1] = tested on: Hep G2 (hepatocellular liver carcinoma) cell line; experiment: MTT anticancer; settings: ratio of IC50 values vs reference CA-4
[2] = tested on: MCF-7 (breast cancer) cell line; experiment: MTT anticancer; settings: ratio of IC50 values vs reference CA-4
Outline: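 ATCC MCF-7 cells were grown in DMEM with 10% FBS and penicillin/streptomycin. After trypsin detachment they were seeded at 1000–2000 cells/well and held 34 hours at 37°C in 5% CO2. Test compound was added at 0.1, 1, 10, 25 and 100 μM for 72 hours. Then 5% MTT was added for 2 h at 37°C, formazan was dissolved in isopropanol, and absorbance was read at 570 nm. Viability was expressed as % of control and IC50 derived by curve fitting.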

MCF-7 cell line [3] = experiment: Cell cycle analysis by DNA flow cytometry; settings: MCF-7, at IC50
MCF-7 cell line [4] = experiment: Annexin V-FITC/PI staining apoptosis assay; settings: MCF-7, at IC50, 24 hours
Outline: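 MCF-7 cells were seeded at 4 x 10^6/well and exposed to the test compound for 24 hours. Cells were washed three times with ice-cold PBS and resuspended in PBS. They were then stained with Annexin V-FITC and PI from a kit for 15 minutes at room temperature in the dark, and analysed by flow cytometry.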

In the case of `COc1cc(/C=C/C(=O)c2ccc(NC(=O)c3ccccc3CN3C(=O)c4ccccc4C3=O)cc2)cc(OC)c1OC` [Compound 7j, (E)-2-((1,3-Dioxoisoindolin-2-Yl)Methyl)-N-(4-(3-(3,4,5-Trimethoxyphenyl)Acryloyl)Phenyl)Benzamide], the “fold anticancer activity relative to CA-4, Hep G2” value [1] is reported as 4.51 fold, the “fold anticancer activity relative to CA-4, MCF-7” value [2] is reported as 2.57 fold and the “apoptosis at preG1 phase, times higher than entinostat” value (MCF-7 cell line [3]) is reported as 1.04 times. For the same compound, the “cell accumulation percentage at G2/M phase, fold higher than CA-4” value (MCF-7 cell line [3]) was 1.05 fold, the “percentage of cells at G2/M, folds higher than entinostat” value (MCF-7 cell line [3]) was 1.53 fold and the “cell necrosis, fold increase compared to untreated control” value (MCF-7 cell line [4]) was 2.09 fold. For the same compound, the “early apoptotic cell population, fold more than untreated control” value (MCF-7 cell line [4]) was 14.36 fold and the “late apoptotic cells population, folds increase vs untreated control” value (MCF-7 cell line [4]) was 44.60 fold.
